Data: ChEMBL document CHEMBL3352378, “Novel carbazole inhibits phospho-STAT3 through induction of protein-tyrosine phosphatase PTPN6” (J Med Chem, 2014)
The source made the active and inactive calls. The rule behind the calls is not given here.

Experiments:
Mus musculus [1] = test: Toxicity in athymic Balb/c nude mouse xenografted with human SUM149 cells assessed as change in body weight at 10 to 30 mg/kg, ip administered every other day for 5 days; assay type: organism-based; design: dose 10-30 mg/kg, route intraperitoneal; conditions: in vivo, 120 h
Outline: (§1)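 SUM149 cells (3×10^6) implanted subcutaneously in the right auxiliary region of male and female athymic nude mice (18–22 g). Groups of five, randomized; dosed ip every other day at 10 or 30 mg/kg from 1 mg/mL Cremophore 10%/PEG400 3%/PBS vehicle, vehicle control. Tumor volume by caliper (L×w×w/2); body weight, appetite, activity and lethargy monitored.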

[2] = molecular target: Signal transducer and activator of transcription 3 (Homo sapiens) (UniProt P40763); test: Inhibition of STAT3C-mediated transcription in human Hs578T cells at 1 uM after 24 hrs by luciferase reporter gene assay; assay type: cell-based; conditions: Hs-578T
Sequence of Signal transducer and activator of transcription 3 (Homo sapiens) (P40763 whole entry): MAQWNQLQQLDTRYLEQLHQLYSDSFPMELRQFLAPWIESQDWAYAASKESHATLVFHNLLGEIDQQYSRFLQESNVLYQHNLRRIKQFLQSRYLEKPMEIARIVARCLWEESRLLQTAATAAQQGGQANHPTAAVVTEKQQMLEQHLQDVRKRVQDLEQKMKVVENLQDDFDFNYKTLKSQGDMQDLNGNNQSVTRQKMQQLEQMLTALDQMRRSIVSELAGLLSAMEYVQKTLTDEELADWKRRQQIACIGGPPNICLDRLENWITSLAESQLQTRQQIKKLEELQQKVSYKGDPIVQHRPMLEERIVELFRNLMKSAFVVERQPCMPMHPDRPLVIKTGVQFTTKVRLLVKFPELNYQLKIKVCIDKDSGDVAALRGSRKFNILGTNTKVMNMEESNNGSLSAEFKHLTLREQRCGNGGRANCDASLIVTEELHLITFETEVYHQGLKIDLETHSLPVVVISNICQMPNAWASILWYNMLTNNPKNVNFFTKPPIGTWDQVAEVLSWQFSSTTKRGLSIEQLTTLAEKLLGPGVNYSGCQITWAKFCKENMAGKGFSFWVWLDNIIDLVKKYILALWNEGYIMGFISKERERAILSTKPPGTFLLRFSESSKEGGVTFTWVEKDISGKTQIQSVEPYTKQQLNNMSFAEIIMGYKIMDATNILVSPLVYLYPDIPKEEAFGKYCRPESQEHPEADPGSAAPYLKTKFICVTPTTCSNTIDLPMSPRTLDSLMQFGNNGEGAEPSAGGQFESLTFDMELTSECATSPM
Outline: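 HS578T cells co-transfected with a constitutively active STAT3 (STAT3C) expression vector and the APRE-Luc reporter. Treated at 1 μM for 24 h, with JAK2 inhibitor AZD1480 for comparison. Luciferase measured; mean ± SD of triplicates.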

[3] = molecular target: Signal transducer and activator of transcription 3 (Homo sapiens) (UniProt P40763); test: Inhibition of STAT3 in human SUM149PT cells assessed as reduction of cyclin D1 mRNA expression at 0.3 to 1 uM after 24 hrs by RT-PCR analysis; assay type: cell-based
Outline: (§2)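 HS578T and SUM149PT cells treated for 24 h with increasing concentrations. Transcripts measured by RT-PCR, normalized to GAPDH as loading control.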

[4] = Drug uptake in human MDA-MB-231 cell cytoplasm at 10 uM after 1 hr by two-photon confocal microscopy; assay type: ADME, cell-based; conditions: mda-mb-231, 1 h
Outline: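 MDA-MB-231 cells grown overnight on fibronectin/[…]-coated slides, then given 10 μM compound or DMSO for 1 h. Cells washed with PBS and fixed in 4% formaldehyde. Two-photon excitation at 725 nm, emission collected through a 500–550 nm filter.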

SUM149PT = test: Antitumor activity against human SUM149 cells xenografted in athymic Balb/c nude mouse assessed as reduction in pSTAT3 level at 30 mg/kg, ip administered every other day for 5 days measured on day 5 by Western blotting analysis; assay type: functional, organism-based; design: dose 30 mg/kg
Outline: (§3)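 SUM149 subcutaneous xenografts in nude mice (n = 5), dosed ip every other day in Cremophore/PEG400/PBS vehicle. Tumors taken on day 5 were immunoblotted for PTPN6, STAT3 and pSTAT3, with GAPDH as control. PTPN6 quantified by densitometry with a one-tailed t test.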

Hs-578T [5] = test: Induction of PTPN6 protein expression in human Hs578T cells transfected with PTPN6-siRNA after 24 hrs by Western blotting analysis; assay type: functional, cell-based
Outline: (§4)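 HS578T cells transfected with 100 nM control or PTPN6 siRNA using Lipofectamine 2000 in serum-free medium. Medium with 20% FBS added after 4 h, and cells kept 3 days. Then treated with DMSO or compound for 24 h. PTPN6 and phospho-STAT3 immunoblotted and quantified by ImageJ densitometry.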

MDA-MB-231 = test: Cytotoxicity against human MDA-MB-231 cells after 72 hrs by MTT assay; assay type: functional, cell-based
Outline: (§5)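 Cells exposed to increasing concentrations for about 72 h, and viability read by MTT. EC50 fitted with CompuSyn. Two independent experiments, each in triplicate, mean ± SEM. Compound stocks 10 mM in DMSO.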

Mus musculus [6] = test: Toxicity in athymic Balb/c nude mouse xenografted with human SUM149 cells assessed as lethargy at 10 to 30 mg/kg, ip administered every other day for 5 days; assay type: organism-based; design: dose 10-30 mg/kg, route intraperitoneal; conditions: in vivo, 120 h; outline: as §1
[7] = molecular target: Signal transducer and activator of transcription 3 (Homo sapiens) (UniProt P40763); test: Inhibition of STAT3 in human SUM149PT cells assessed as reduction of IL-6 induced STAT3 phosphorylation at Y705 incubated for 2 hrs prior to IL-6 challenge measured after 30 mins by Western blotting analysis; assay type: cell-based
Hs-578T [8] = test: Cytotoxicity against human Hs578T cells after 72 hrs by MTT assay; assay type: functional, cell-based; outline: as §5
[9] = Antitumor activity against human SUM149 cells xenografted in athymic Balb/c nude mouse at 10 to 30 mg/kg, ip administered every other day for 5 days measured on day 5; assay type: functional, SUM149PT; conditions: dose mg/kg 10-30; route intraperitoneal; outline: as §1
[10] = molecular target: Signal transducer and activator of transcription 3 (Homo sapiens) (UniProt P40763); test: Inhibition of STAT3 in human SUM149PT cells assessed as reduction of STAT3 phosphorylation at Y705 after 24 hrs by Western blotting analysis; assay type: cell-based
Outline: (§6)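 HS578T and SUM149PT cells given increasing concentrations for 24 h. Lysates immunoblotted with the indicated antibodies, β-actin as loading control.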

A549 [11] = test: Antitumor activity against human A549 cells xenografted in athymic Balb/c nude mouse at 10 mg/kg, ip administered every other day for 27 days measured on day 5; assay type: functional; conditions: route intraperitoneal, read-out: TGI
Outline: (§7)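 Male and female athymic nude mice (18–22 g) implanted subcutaneously in the right auxiliary region with 3×10^6 A549 cells. Mice were randomized into groups of five 3 days after implantation, and dosing started at about 50 mm³ tumor. Working solution 1 mg/mL in 10% Cremophore/3% PEG400/87% PBS; ip every other day, vehicle control. Caliper volume L×w×w/2, mean ± SEM, n = 5.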

[12] = Antitumor activity against human SUM149 cells xenografted in athymic Balb/c nude mouse assessed as PTPN6 upregulation at 30 mg/kg, ip administered every other day for 5 days measured on day 5 by Western blotting analysis; assay type: functional, organism-based; design: dose 30 mg/kg; conditions: SUM149PT; outline: as §3
MDA-MB-453 = test: Cytotoxicity against human MDA-MB-453 cells after 72 hrs by MTT assay; assay type: functional, cell-based; outline: as §5
Hs-578T [13] = test: Induction of PTPN6 protein expression in human Hs578T cells transfected with control-siRNA after 24 hrs by Western blotting analysis; assay type: functional, cell-based; outline: as §4
[14] = molecular target: Signal transducer and activator of transcription 3 (Homo sapiens) (UniProt P40763); test: Inhibition of STAT3 in human Hs578T cells assessed as reduction of survivin mRNA expression at 0.3 to 1 uM after 24 hrs by RT-PCR analysis; assay type: cell-based; conditions: Hs-578T; outline: as §2
[15] = molecular target: Signal transducer and activator of transcription 3 (Homo sapiens) (UniProt P40763); test: Inhibition of STAT3 in human SUM149PT cells assessed as reduction of survivin mRNA expression at 0.3 to 1 uM after 24 hrs by RT-PCR analysis; assay type: cell-based; outline: as §2
A-431 = test: Cytotoxicity against human A431 cells after 72 hrs by MTT assay; assay type: functional; conditions: A-431, 72 h; outline: as §5
[16] = molecular target: Signal transducer and activator of transcription 3 (Homo sapiens) (UniProt P40763); test: Inhibition of STAT3 in human SUM149PT cells assessed as reduction of cyclin D1 level at 0.3 to 3 uM after 24 hrs by Western blotting analysis; assay type: cell-based; outline: as §6
A549 [17] = test: Antitumor activity against human A549 cells xenografted in athymic Balb/c nude mouse at 10 mg/kg, ip administered every other day for 27 days measured up to day 27; assay type: functional; conditions: 648 h, route intraperitoneal, read-out: TGI; outline: as §7
Mus musculus [18] = test: Toxicity in athymic Balb/c nude mouse xenografted with human SUM149 cells assessed as decreased activity at 10 to 30 mg/kg, ip administered every other day for 5 days; assay type: organism-based; design: dose 10-30 mg/kg, route intraperitoneal; conditions: in vivo, 120 h; outline: as §1

inhibition [2]: Active | inhibition [3]: Active | Drug uptake [4]: Active | inhibition [7]: Dose-dependent effect | inhibition [10]: Dose-dependent effect | inhibition [16]: Active
SMILES: Cc1c(OS(=O)(=O)c2cccc3c(N(C)C)cccc23)ccc2c1[nH]c1cc(O)ccc12
Activity (Mus musculus [1]): Non-toxic | Activity (SUM149PT): Active | Activity (Hs-578T [5]): inactive | Activity (MDA-MB-231): Active | Activity (Mus musculus [6]): Non-toxic | Activity (Hs-578T [8]): Active | TGI [9]: 57% | inhibition in vivo at 10 mg/kg (A549 [11]): 68.7% | Activity [12]: Active | Activity (MDA-MB-453): Active | Activity (Hs-578T [13]): Active | inhibition [14]: Active | inhibition [15]: Active | GI50 (A-431): 160 nM | inhibition in vivo at 10 mg/kg (A549 [17]): 54.9% | Activity (Mus musculus [18]): Non-toxic
